Compounds with a hit are over-represented: about 3.5% of the library has one in this group of screens.
MrgX1 agonist: agonists of human MrgX1 receptor | Q96LB2 | MrgX1-HEK293 cells, Fluo-4 calcium fluorescence, agonist mode; active compounds read high | B-score at 10 µM | actives 0.44% (n = 310,000) | AID 588627;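 active = calcium response B-score plate-corrected fluorescence ratio at least 3 library SD, with starting fluorescence B-score inside 5 SD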
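times = overnight plating, then 30 min 37 °C plus 30 min room-temperature dye loading | assay system = stable human MrgX1 HEK293 cell line | input = fifteen thousand cells per well | signal = kinetic calcium dye fluorescence, Fluo-4 NW | dosing = compound delivered in addition one of three | read-out = B-scored fluorescence response ratio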
MrgX1 antagonist: blocks BAM8-22 activation of human MrgX1 receptor. AID 588676. MRGX1-HEK293 calcium flux, Fluo-4, BAM8-22 antagonism; active compounds read low. actives 1.3% (n = 310,000). Q96LB2. B-score at 10 µM;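 active = calcium-response B-score plate-corrected more than 3 library SD below zero, starting fluorescence within 5 deviations, no agonist response on first addition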;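 also: peak minus trough fluorescence over baseline after final BAM8-22 challenge near maximal dose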
MrgX1 allo act: allosterically activates human MrgX1 receptor signaling; Q96LB2; MrgX1-HEK293, Fluo-4 calcium flux, FDSS; active compounds read high; B-score at 10 µM; actives 0.63% (n = 310,000); AID 588675;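 active = plate-corrected calcium response at least 3 library SD above typical, normal starting fluorescence, not activating the receptor alone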;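 also: compound read alongside a low EC10 to EC30 dose of BAM8-22 agonist; peak minus trough fluorescence over baseline measured at the second addition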
RGS4 pot: RGS4 potentiation or activation; AID 463111; B-score at 10 µM; HEK293 M3R/inducible RGS4, carbachol calcium flux Fluo4; active compounds read low; actives 0.92% (n = 310,000);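 active = B-score of the integrated calcium signal more than 4 SD below the library mean, with starting fluorescence not abnormally high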;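 also: negative B-score means reduced calcium response which marks RGS4 activation or potentiation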
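Reagent: ECmax carbachol challenge; Test system: M3R-expressing HEK293 line, RGS4 induced by doxycycline; Schedule: overnight RGS4 induction, 30 min dye load 37 °C, 20 min compound RT; Detection: calcium dye Fluo4 fluorescence; Read-out: Agonist-evoked peak-minus-minimum fluorescence over baseline, integrated ratio, B score.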
RGS4 block: human RGS4 inhibition; P49798; HEK293 M3R/RGS4 inducible, Fluo-4 calcium flux; active compounds read high; triggered by carbachol at its EC20; B-score at 10 µM; actives 0.45% (n = 310,000); AID 463165;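 active = B-score, a plate-corrected calcium signal, over three deviations above library mean, with baseline fluorescence within five deviations of library mean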;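 also: RGS4 expression induced by doxycycline in cells with stable M3 receptor; B-score is computed from the integrated fluorescence ratio over baseline after carbachol; higher B-score means a larger calcium signal and so more RGS4 inhibition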
Target sequence (P49798 whole entry, looked up): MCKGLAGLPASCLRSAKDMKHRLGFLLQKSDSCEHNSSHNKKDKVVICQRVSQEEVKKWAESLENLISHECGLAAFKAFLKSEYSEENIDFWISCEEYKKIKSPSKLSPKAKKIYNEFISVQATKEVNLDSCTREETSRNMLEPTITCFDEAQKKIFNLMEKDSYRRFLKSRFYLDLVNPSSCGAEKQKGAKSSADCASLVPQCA
Each line names hits and unclear results; the compound was inactive in the other large screens.

CC(C)C(C)NC(=O)COC(=O)/C=C/c1ccc(S(=O)(=O)N2CCc3ccccc32)cc1 (centres undefined)	none
COCC(=O)NNC(=S)Nc1cccc(C)c1C	MrgX1 antagonist -5.07
O=C(COC(=O)C1(c2ccc(F)cc2)CCCC1)N1CCc2ccccc21	none
CCC(C)N(C)C1CCN(C(=S)Nc2cccc(SC)c2)CC1 (centres undefined)	none
CN(Cc1ccc(C(C)(C)C)cc1)C(=O)c1ccc2c(=O)n3c(nc2c1)CCC3	none
c1ccc(N2CC[N+]3(CCCC3)CC2)nc1	none
CCC1=NN2C(=N)/C(=C\c3cccn3-c3ccc(Cl)cc3)C(=O)N=C2S1	MrgX1 allo act 8.1
Cc1ccc(C(=O)Nc2cccc(C(F)(F)F)c2)cc1NC(=O)c1csc(-c2ccncc2)n1	none
Cc1ccc(C)c(N2CCN(C(=O)c3ccc(CS(=O)Cc4ccc(Cl)cc4)o3)CC2)c1 (centres undefined)	RGS4 pot -8.5
CCOc1cccc(CNc2ccc(O)cc2)c1OCc1ccccc1Cl	MrgX1 agonist 29
C(=C1/CCCC2=C1Nc1ncnn1C2c1ccccc1)/c1ccccc1 (centres undefined)	MrgX1 antagonist -5, MrgX1 allo act 7.3
CN1CCN(C2CCCCC2NS(=O)(=O)c2ccc(Cl)cc2)CC1 (centres undefined)	none
CCOC(=O)c1cc(C(=O)OCC)c(=O)[nH]c1N1CCCCC1	none
C#CCOCCOCCOCCNc1nc(N2CCN(C(=O)CCCCCCCCCCNC(=O)Cn3cc(CCCCCN)nn3)CC2)nc(N2CCN(C(=O)CCCCCCCCCCNC(=O)[C@H]([C@@H](C)CC)n3cc(CCCCCN)nn3)CC2)n1	MrgX1 agonist 50.7 (no result: RGS4 pot, RGS4 block)
Cn1cc(C(=O)NC2CCCCC2)c(=O)c2cc(S(=O)(=O)N3CCOCC3)ccc21	none
CCN(Cc1ccc(NC(C)=O)cc1)CC1CCCN(CCc2cccc(F)c2)C1 (centres undefined)	none
O=C(CN1C(=O)CSc2ncccc21)Nc1ccccc1F	none
COc1cc(C(=O)Nc2cccc(S(=O)(=O)N3CCCC3)c2)cc(OC)c1C	none
O=C(NC12CC3CC(CC(C3)C1)C2)c1cncc(Br)c1	none
CCOc1ccc(-c2c(C(=O)N/N=C/c3ccoc3)nnn2-c2nonc2N)cc1	none
COc1ccc(C(=O)NCC(=O)N2CCCCC2)cc1OC	none
COC(=O)C1CCN(CC(=O)Nc2cc(Cl)ccc2OC)CC1	MrgX1 allo act 21
COc1cccc(/C=N/n2c(-c3n[nH]c4c3CCC4)n[nH]c2=S)c1OC	RGS4 pot -7.3
CC(C)(C)[C@H]1C=C(C(=O)N2CCN(Cc3ccc4c(c3)OCO4)CC2)O[C@@H](OCc2ccc(CO)cc2)C1	none
Cc1ccc2c(c1)nnn2C1CCN(C(=O)c2ccccc2F)CC1	none
CC(C)c1c(C(=O)N/N=C/c2cccnc2)nnn1-c1nonc1N	none
O=C(CNc1cccc(S(=O)(=O)N2CCOCC2)c1)Nc1cccc(Br)c1	none
Cc1cc(/C=C(/C#N)c2nc3ccccc3[nH]2)c(C)n1-c1cccc([N+](=O)[O-])c1	RGS4 pot -7.1
Cc1ccsc1C(=O)OCC(=O)Nc1cccc(S(=O)(=O)N2CCOCC2)c1	none
Cc1ccc(S(=O)(=O)N2[C@@H](c3ccc(Cl)cc3)C(C(=O)O)=CC[C@H]2c2ccc(Cl)c(Cl)c2)cc1	MrgX1 antagonist -5.1 (no result: RGS4 pot, RGS4 block)
Cc1nc2ccccn2c1C(=O)N=Nc1c(O)n(CCC(C)C)c2ccccc12	RGS4 pot -7.3
COc1ccc(NC(=O)/C=C/c2ccc(Br)o2)cn1	MrgX1 antagonist -7.18
CSc1ncccc1C(=O)OCC(=O)N(C)c1c(N)n(Cc2ccccc2)c(=O)[nH]c1=O	none
CCCCSc1nc2sc3c(c2c(=O)n1-c1ccccc1)CCN(C)C3	RGS4 pot -7.3
ONC(=Nc1ccccc1Cl)c1c(F)cccc1F	none
O=C(Nc1ccccc1C(=O)Nc1ccc(Br)cn1)c1cccc([N+](=O)[O-])c1	none
CCOc1ccc(C(=O)NC(=S)NC2CCCC2)cc1[N+](=O)[O-]	none
N#C/C(=C\c1cccs1)C(=O)Nc1ccccn1	MrgX1 antagonist -4.9
COc1ccc(Cc2nc3ccc(C(=O)NC(C)Cc4ncccc4C)cc3o2)cc1OC (centres undefined)	RGS4 pot -7
O=[N+]([O-])c1cc(S(=O)(=O)N2CCCCCC2)ccc1F	MrgX1 allo act 6.6 (no result: RGS4 pot, RGS4 block)
COc1ccccc1/C=C/C(=O)OCC(=O)NNC(=O)c1ccccc1	MrgX1 antagonist -5.2
COc1ccc(OCC(=O)Nc2ccncc2)cc1	none
O=C(CSCc1ccccc1Br)NNC(=S)NCc1ccco1	none

Source: PubChem (Johns Hopkins Ion Channel Center)
